Laboratory results from ChEMBL document CHEMBL1157543, “Synthesis and biological evaluation of polysulfated oligosaccharide glycosides as inhibitors of angiogenesis and tumor growth” (J Med Chem, 2010).

Key:
HUVEC = test: Cytotoxicity against HUVEC; format: cell-based; conditions: human
[1] = Toxicity in rat aortic endothelium assessed as microvessel sprouts at 10 and 50 uM after 6 or 7 days; format: tissue-based, Sprague-Dawley, Aorta; conditions: ex_vivo, 168 h
How it was run: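 Aortic ring viability check: on day 6 or 7, compound or medium was withdrawn and complete medium with VEGF (typically 10 ng/mL) was added for up to 7 more days. New microvessel sprouting was taken as a sign of viable tissue.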

Plasma [2] = test: Anticoagulant activity in human plasma assessed as activated partial thromboplastin time; format: functional
How it was run: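 Pooled normal human plasma spiked with compound in PBS at 0.1 mg/mL (methods give a 0–100 μg/mL range); APTT elevation measured. Normal range 26–36 s. Values are means of two determinations.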

[3] = biological target: Fibroblast growth factor 2 (Homo sapiens, UniProt P09038); test: Binding affinity to FGF2 by surface plasmon-based solution affinity assay
Fibroblast growth factor 2, sequence (P09038 143-288 limits assumed): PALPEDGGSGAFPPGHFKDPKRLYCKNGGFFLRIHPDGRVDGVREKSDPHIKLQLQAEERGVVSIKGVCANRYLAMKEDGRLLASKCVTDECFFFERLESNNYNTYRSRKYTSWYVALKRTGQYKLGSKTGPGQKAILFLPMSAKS
How it was run: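 Surface plasmon resonance solution affinity assay on heparin-coated CM4 chips. FGF-2 binding run in HBS-EP containing 300 mM NaCl. Kd is the mean of at least duplicate measurements ± SD.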

Heparanase = biological target: T1, Heparanase (Homo sapiens, UniProt Q9Y251); test: Inhibition of human recombinant heparanase
T1 sequence (Q9Y251 whole entry): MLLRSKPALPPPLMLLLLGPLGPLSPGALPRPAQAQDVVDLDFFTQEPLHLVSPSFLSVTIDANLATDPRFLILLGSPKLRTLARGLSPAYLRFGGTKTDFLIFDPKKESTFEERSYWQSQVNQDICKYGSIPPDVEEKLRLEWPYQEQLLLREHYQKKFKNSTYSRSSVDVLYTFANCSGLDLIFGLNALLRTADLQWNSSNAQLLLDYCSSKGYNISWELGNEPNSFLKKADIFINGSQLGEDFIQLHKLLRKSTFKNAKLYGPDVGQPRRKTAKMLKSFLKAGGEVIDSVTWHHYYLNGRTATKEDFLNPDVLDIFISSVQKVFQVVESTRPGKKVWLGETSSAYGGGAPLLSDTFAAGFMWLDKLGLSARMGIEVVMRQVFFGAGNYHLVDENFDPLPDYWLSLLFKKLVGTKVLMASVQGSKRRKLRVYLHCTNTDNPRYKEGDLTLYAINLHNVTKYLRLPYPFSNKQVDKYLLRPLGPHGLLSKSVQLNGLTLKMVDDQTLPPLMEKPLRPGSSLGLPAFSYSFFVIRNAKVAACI
How it was run: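 Recombinant human heparanase assayed by ultrafiltration with 3H-labelled heparan sulfate as substrate (Km = 1.64 μM). Ki values with standard error were derived from inhibition response curves.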

[4] = biological target: Fibroblast growth factor 1 (Homo sapiens, UniProt P05230); test: Binding affinity to FGF1 by surface plasmon-based solution affinity assay
Fibroblast growth factor 1, sequence (P05230 whole entry): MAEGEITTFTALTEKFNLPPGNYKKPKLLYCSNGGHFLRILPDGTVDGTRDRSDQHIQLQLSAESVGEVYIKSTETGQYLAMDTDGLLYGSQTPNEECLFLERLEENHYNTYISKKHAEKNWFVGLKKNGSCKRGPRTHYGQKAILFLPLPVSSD
How it was run: (§1)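 Surface plasmon resonance solution affinity assay on heparin-coated CM4 chips. Buffer: HBS-EP (10 mM HEPES pH 7.4, 150 mM NaCl, 3.0 mM EDTA, 0.005% polysorbate 20). Kd is the mean of at least duplicate measurements ± SD.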

[5] = biological target: T2, Vascular endothelial growth factor A, long form (Homo sapiens, UniProt P15692); test: Binding affinity to VEGF by surface plasmon-based solution affinity assay; how it was run: as §1
T2 sequence (P15692 whole entry): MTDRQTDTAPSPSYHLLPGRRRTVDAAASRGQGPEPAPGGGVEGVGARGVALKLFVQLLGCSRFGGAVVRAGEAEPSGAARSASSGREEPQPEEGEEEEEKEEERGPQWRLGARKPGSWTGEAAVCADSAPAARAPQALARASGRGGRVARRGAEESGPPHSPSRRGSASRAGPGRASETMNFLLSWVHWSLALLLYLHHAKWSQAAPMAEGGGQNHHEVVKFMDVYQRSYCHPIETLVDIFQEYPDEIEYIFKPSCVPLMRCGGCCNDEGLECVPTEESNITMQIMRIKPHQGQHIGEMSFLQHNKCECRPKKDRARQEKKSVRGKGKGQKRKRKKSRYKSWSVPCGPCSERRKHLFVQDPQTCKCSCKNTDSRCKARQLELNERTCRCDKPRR

Plasma [6] = test: Anticoagulant activity in human plasma by heptest; format: functional
How it was run: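 Heptest clot assay. Plasma (centrifuged 1800g, 10 min, used within 30 min) incubated with compound 2 min at 37 °C. Factor Xa added, 2 min at 37 °C, then clotting started with Recalmix; read on a ball coagulometer. Normal range 13–20 s; means of two determinations.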

Row | Compound | LC50 (HUVEC) | Activity [1] | Time (Plasma [2]) | Kd [3] | Ki (Heparanase) | Kd [4] | Kd [5] | Activity (Plasma [6])
1 | MUPARFOSTAT SODIUM | > 100000 nM | Toxic | – | – | – | – | – | –
2 | O=S(=O)([O-])OC[C@H]1O[C@H](OCCCCCCCCn2cc(-c3ccccc3)nn2)[C@@H](O[C@H]2O[C@H](COS(=O)(=O)[O-])[C@@H](OS(=O)(=O)[O-])[C@H](O[C@H]3O[C@H](COS(=O)(=O)[O-])[C@@H](OS(=O)(=O)[O-])[C@H](O[C@H]4O[C@H](COS(=O)(=O)[O-])[C@@H](OS(=O)(=O)[O-])[C@H](O[C@H]5O[C@H](COS(=O)(=O)[O-])[C@@H](OS(=O)(=O)[O-])[C@H](OS(=O)(=O)[O-])[C@@H]5OS(=O)(=O)[O-])[C@@H]4OS(=O)(=O)[O-])[C@@H]3OS(=O)(=O)[O-])[C@@H]2OS(=O)(=O)[O-])[C@@H](OS(=O)(=O)[O-])[C@@H]1OS(=O)(=O)[O-].[Na+].[Na+].[Na+].[Na+].[Na+].[Na+].[Na+].[Na+].[Na+].[Na+].[Na+].[Na+].[Na+].[Na+].[Na+].[Na+] | > 100000 nM | – | 96.9 s | 43 nM | 420 nM | 0.16 nM | 0.62 nM | 38.4 s
3 | CCCCc1ccc(CO[C@H]2O[C@H](COS(=O)(=O)[O-])[C@@H](OS(=O)(=O)[O-])[C@H](OS(=O)(=O)[O-])[C@@H]2O[C@H]2O[C@H](COS(=O)(=O)[O-])[C@@H](OS(=O)(=O)[O-])[C@H](O[C@H]3O[C@H](COS(=O)(=O)[O-])[C@@H](OS(=O)(=O)[O-])[C@H](O[C@H]4O[C@H](COS(=O)(=O)[O-])[C@@H](OS(=O)(=O)[O-])[C@H](OS(=O)(=O)[O-])[C@@H]4OS(=O)(=O)[O-])[C@@H]3OS(=O)(=O)[O-])[C@@H]2OS(=O)(=O)[O-])cc1.[Na+].[Na+].[Na+].[Na+].[Na+].[Na+].[Na+].[Na+].[Na+].[Na+].[Na+].[Na+].[Na+] | > 100000 nM | – | 73.1 s | 160 nM | 310 nM | 0.21 nM | 12 nM | 49.8 s
4 | O=S(=O)([O-])OC[C@H]1O[C@H](OCCCCCCCCn2cc(-c3cccc4ccccc34)nn2)[C@@H](O[C@H]2O[C@H](COS(=O)(=O)[O-])[C@@H](OS(=O)(=O)[O-])[C@H](O[C@H]3O[C@H](COS(=O)(=O)[O-])[C@@H](OS(=O)(=O)[O-])[C@H](O[C@H]4O[C@H](COS(=O)(=O)[O-])[C@@H](OS(=O)(=O)[O-])[C@H](O[C@H]5O[C@H](COS(=O)(=O)[O-])[C@@H](OS(=O)(=O)[O-])[C@H](OS(=O)(=O)[O-])[C@@H]5OS(=O)(=O)[O-])[C@@H]4OS(=O)(=O)[O-])[C@@H]3OS(=O)(=O)[O-])[C@@H]2OS(=O)(=O)[O-])[C@@H](OS(=O)(=O)[O-])[C@@H]1OS(=O)(=O)[O-].[Na+].[Na+].[Na+].[Na+].[Na+].[Na+].[Na+].[Na+].[Na+].[Na+].[Na+].[Na+].[Na+].[Na+].[Na+].[Na+] | > 100000 nM | – | 89 s | 35 nM | 360 nM | 0.12 nM | 0.7 nM | 20 s
5 | O=S(=O)([O-])OC[C@H]1O[C@H](OCCCCCCCCn2cc(-c3ccccc3)nn2)[C@@H](O[C@H]2O[C@H](COS(=O)(=O)[O-])[C@@H](OS(=O)(=O)[O-])[C@H](O[C@H]3O[C@H](COS(=O)(=O)[O-])[C@@H](OS(=O)(=O)[O-])[C@H](O[C@H]4O[C@H](COS(=O)(=O)[O-])[C@@H](OS(=O)(=O)[O-])[C@H](OS(=O)(=O)[O-])[C@@H]4OS(=O)(=O)[O-])[C@@H]3OS(=O)(=O)[O-])[C@@H]2OS(=O)(=O)[O-])[C@@H](OS(=O)(=O)[O-])[C@@H]1OS(=O)(=O)[O-].[Na+].[Na+].[Na+].[Na+].[Na+].[Na+].[Na+].[Na+].[Na+].[Na+].[Na+].[Na+].[Na+] | > 100000 nM | Toxic | 53 s | 140 nM | 310 nM | 0.28 nM | 10.4 nM | 24.4 s
